Results as given in publication PMC5598389 (Toxicology Reports, 2015).
Where “and” joins values, the source holds several entries; their conditions need not be identical. Identical values can stand only once. Entries after “also recorded” stand apart in the source; their conditions may differ. Counter-ions that a name gives are not always drawn. Like-named read-outs stand apart in the source and are kept apart here.

Key:
[1] = In vitro metabolism in liver microsomes; type: in vitro ADME, Sprague-Dawley rat; settings: Rat (20 min), positive ionization
[2] = In vitro metabolism in liver microsomes; type: in vitro ADME, Gottingen pig; settings: Pig (10 min), positive ionization
[3] = In vitro metabolism in liver microsomes; type: in vitro ADME; settings: Dog (60 min), positive ionization
[4] = In vitro metabolism in liver microsomes; type: in vitro ADME; settings: Human (60 min), positive ionization
[5] = Pharmacokinetics after single iv or oral S2227 in rats; type: in vivo, Sprague-Dawley rats; settings: for AUC(0-t) / Cmax / Tmax / half-life: Sprague-Dawley, rat; for AUC(0-t) / Cmax / Tmax / half-life / AUC0-last/dose: plasma
In short: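 IV dosing: 4 male and 4 female Sprague-Dawley rats given a 1 mg/kg bolus in PEG 400, with blood sampled at about 0, 2, 5, 10 and 30 min and 1, 2, 4 and 8 h. Oral dosing: 4/sex/group gavaged at 10, 30 or 100 mg/kg in 1% methylcellulose, with blood sampled at about 0, 15 and 30 min and 1, 2, 4, 8 and 24 h. Plasma was assayed for parent and metabolites.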

[6] = Pharmacokinetics after single iv or oral S2227 in dogs; type: in vivo, beagle dogs; settings: for AUC0-last ratio M179/S2227 / AUC0-last/dose: Dog (M); for AUC(0-t) / Cmax / Tmax / half-life: male, beagle, dog; for AUC(0-t) / Cmax / Tmax / half-life / AUC0-last/dose: plasma
[7] = Pharmacokinetics of S2227 and M179 hydrochloride in mice; type: in vivo, male CD-1 mice; settings: for AUC(0-t): male, CD-1, mouse, plasma, po
In short: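 Two groups of 28 male Crl:CD-1(ICR) mice were gavaged with a 1% methylcellulose suspension of either parent (30 mg/kg) or the equimolar secondary amine hydrochloride (20 mg/kg). Blood was taken by cardiac puncture from 4 mice/group/time point at about 15 and 30 min and 1, 2, 4, 8 and 24 h. Plasma levels of parent and metabolites gave Cmax and AUClast.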

[8] = tested on: S. typhimurium strains TA98, TA100, TA1535, TA1537 and E. coli strain WP2 uvrA; experiment: Bacterial reverse mutation test; type: cell-based; settings: 50-5000 μg/plate, initial and confirmatory plate incorporation, ±S9
In short: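 OECD 471 design, run with and without Aroclor 1254-induced male Sprague-Dawley rat liver S9 (9000 × g fraction). The parent compound was tested by plate incorporation and pre-incubation at 63–1000 µg/plate. The secondary amine hydrolysis product (hydrochloride) was tested by plate incorporation only, in an initial toxicity-mutation phase and a confirmatory phase, at nominal 50–5000 µg/plate. Positive and vehicle controls ran concurrently.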

[9] = tested on: bone marrow polychromatic erythrocytes; experiment: In vivo micronucleus assay, bone marrow PCEs; design: species or system CD-1 mice; settings: for Mortality: dose range finding
In short: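 Crl:CD-1(ICR) mice were gavaged for three consecutive days in 1% methylcellulose at 10 mL/kg. Dose-range phases used 3/sex/group: parent at 500–2000 mg/kg, amine salt at 125–2000 mg/kg/day. Definitive phases used 6/sex (parent) or 5/sex (amine), with MMS 40 mg/kg/day as positive control. Micronuclei were scored in 2000 bone marrow PCEs per animal, and the PCE/total erythrocyte ratio was used for cytotoxicity.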

liver cells = experiment: In vivo alkaline comet assay, liver; design: species or system CD-1 mice; settings: males: 125, 250, 500 mg/kg bw; females: 250, 500, 1000 mg/kg bw (oral)
In short: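 Run on the same Crl:CD-1(ICR) mice as the micronucleus study, 5/sex/group. Animals received the salt of the secondary amine hydrolysis product by oral gavage for three consecutive days, with 1% methylcellulose as vehicle control. Liver cells were analysed by alkaline single-cell gel electrophoresis, scoring % tail DNA and counting "clouds" (hedgehogs) against vehicle controls.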

[10] = tested on: human peripheral blood lymphocytes (HPBL); experiment: In vitro chromosome aberration test
CYP2C19 = CYP2C19 (Homo sapiens, UniProt P33261); settings: 10 μM, spectrofluorimetric substrates; ref Arthur, unpublished results; cited from earlier work
Chain of CYP2C19 (P33261 whole entry): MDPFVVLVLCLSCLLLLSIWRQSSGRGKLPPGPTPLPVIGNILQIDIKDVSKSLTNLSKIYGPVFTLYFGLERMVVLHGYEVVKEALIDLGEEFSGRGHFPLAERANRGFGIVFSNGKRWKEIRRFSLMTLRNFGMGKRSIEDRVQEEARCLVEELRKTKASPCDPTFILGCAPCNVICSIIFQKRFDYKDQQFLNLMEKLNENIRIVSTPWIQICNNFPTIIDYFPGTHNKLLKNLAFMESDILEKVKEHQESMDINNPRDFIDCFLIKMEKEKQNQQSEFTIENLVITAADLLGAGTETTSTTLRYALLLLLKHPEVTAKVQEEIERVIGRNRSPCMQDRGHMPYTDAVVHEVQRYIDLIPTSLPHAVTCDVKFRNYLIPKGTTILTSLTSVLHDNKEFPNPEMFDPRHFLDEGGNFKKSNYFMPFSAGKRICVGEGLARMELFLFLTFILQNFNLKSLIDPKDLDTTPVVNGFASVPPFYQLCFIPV

[11] = 28-day and 22-week rat and 28-day dog studies; cited from earlier work
[12] = ref Chi, unpublished results, cited from earlier work

For c1csc(CNc2cc[nH]n2)c1 [M179, N-(2-thienylmethyl)-1H-pyrazol-3-amine], the “relative EIC peak area (%) compared to S2227 peak area at T = 0 min” value (from here on “relative EIC peak area (%)”) [1] was 6.47%, the “relative EIC peak area (%)” value [2] was 37.29% and the “relative EIC peak area (%)” value [3] was 10.26%. The “relative EIC peak area (%)” value [4] was 0.91%, the “AUC0-last ratio M179/S2227” value ([5]; S2227 iv 1.0 mg/kg, Rat (F)) was 0.042 and the “AUC0-last ratio M179/S2227” value ([5]; S2227 iv 1.0 mg/kg, Rat (M)) was 0.040. For the same molecule, the “AUC0-last ratio M179/S2227” value ([5]; S2227 oral gavage 10 mg/kg, Rat (F)) was 48.9, the “AUC0-last ratio M179/S2227” value ([5]; S2227 oral gavage 10 mg/kg, Rat (M)) was 155 and the “AUC0-last ratio M179/S2227” value ([5]; S2227 oral gavage 30 mg/kg, Rat (F)) was 86.2. The “AUC0-last ratio M179/S2227” value ([5]; S2227 oral gavage 30 mg/kg, Rat (M)) was 98.6, the “AUC0-last ratio M179/S2227” value ([5]; S2227 oral gavage 100 mg/kg, Rat (F)) was 38.1 and the “AUC0-last ratio M179/S2227” value ([5]; S2227 oral gavage 100 mg/kg, Rat (M)) was 69.9. It also gave an AUC(0-t) ([5]; female, iv, 1 mg/kg) of 12.6 ± 5.02 ng·h/mL, a Cmax ([5]; female, iv, 1 mg/kg) of 14 ± 4.84 ng/mL and a Tmax ([5]; female, iv, 1 mg/kg) of 7.8 min. It also gave a half-life ([5]; female, iv, 1 mg/kg) of 49.2 min, an AUC(0-t) ([5]; female, po, 10 mg/kg) of 384 ± 267 ng·h/mL and a Cmax ([5]; female, po, 10 mg/kg) of 407 ± 289 ng/mL. It also gave a Tmax ([5]; female, po, 10 mg/kg) of 26.4 min, a half-life ([5]; female, po, 10 mg/kg) of 61.2 min and an AUC(0-t) ([5]; female, po, 30 mg/kg) of 2510 ± 1700 ng·h/mL. It also gave a Cmax ([5]; female, po, 30 mg/kg) of 1540 ± 1050 ng/mL, a Tmax ([5]; female, po, 30 mg/kg) of 45 min and a half-life ([5]; female, po, 30 mg/kg) of 63.6 min. The AUC(0-t) ([5]; female, po, 100 mg/kg) was 5980 ± 745 ng·h/mL, the Cmax ([5]; female, po, 100 mg/kg) was 1770 ± 457 ng/mL and the Tmax ([5]; female, po, 100 mg/kg) was 49.8 min. The half-life ([5]; female, po, 100 mg/kg) was 110 min, the AUC(0-t) ([5]; male, iv, 1 mg/kg) was 8.78 ± 1.97 ng·h/mL and the Cmax ([5]; male, iv, 1 mg/kg) was 15.1 ± 3.23 ng/mL. The Tmax ([5]; male, iv, 1 mg/kg) was 6.6 min, the half-life ([5]; male, iv, 1 mg/kg) was 16.8 min and the AUC(0-t) ([5]; male, po, 10 mg/kg) was 254 ± 102 ng·h/mL. For the same molecule, the Cmax ([5]; male, po, 10 mg/kg) was 189 ± 94.5 ng/mL, the Tmax ([5]; male, po, 10 mg/kg) was 30 min and the half-life ([5]; male, po, 10 mg/kg) was 67.2 min. It also gave an AUC(0-t) ([5]; male, po, 30 mg/kg) of 614 ± 201 ng·h/mL, a Cmax ([5]; male, po, 30 mg/kg) of 290 ± 115 ng/mL and a Tmax ([5]; male, po, 30 mg/kg) of 45 min. For the same molecule, the half-life ([5]; male, po, 30 mg/kg) was 77.4 min, the AUC(0-t) ([5]; male, po, 100 mg/kg) was 3500 ± 813 ng·h/mL and the Cmax ([5]; male, po, 100 mg/kg) was 5.64 µM and 1010 ng/mL. The Tmax ([5]; male, po, 100 mg/kg) was 67.8 min, the half-life ([5]; male, po, 100 mg/kg) was 110 min and the AUC0-last/dose ([5]; dosed S2227 iv 1.0 mg/kg, Rat (F)) was 12.6 ng·h/mL/mg/kg. For the same molecule, the AUC0-last/dose ([5]; dosed S2227 iv 1.0 mg/kg, Rat (M)) was 8.78 ng·h/mL/mg/kg, the AUC0-last/dose ([5]; dosed S2227 oral gavage 10 mg/kg, Rat (F)) was 38.4 ng·h/mL/mg/kg and the AUC0-last/dose ([5]; dosed S2227 oral gavage 10 mg/kg, Rat (M)) was 25.4 ng·h/mL/mg/kg. The AUC0-last/dose ([5]; dosed S2227 oral gavage 30 mg/kg, Rat (F)) was 83.7 ng·h/mL/mg/kg, the AUC0-last/dose ([5]; dosed S2227 oral gavage 30 mg/kg, Rat (M)) was 20.5 ng·h/mL/mg/kg and the AUC0-last/dose ([5]; dosed S2227 oral gavage 100 mg/kg, Rat (F)) was 59.8 ng·h/mL/mg/kg. For the same molecule, the AUC0-last/dose ([5]; dosed S2227 oral gavage 100 mg/kg, Rat (M)) was 35.0 ng·h/mL/mg/kg, the “AUC0-last ratio M179/S2227” value ([6]; S2227 iv 1.0 mg/kg) was 0.007 and the “AUC0-last ratio M179/S2227” value ([6]; S2227 oral gavage 10 mg/kg) was 0.187. The “AUC0-last ratio M179/S2227” value ([6]; S2227 oral gavage 30 mg/kg) was 0.139, the “AUC0-last ratio M179/S2227” value ([6]; S2227 oral gavage 100 mg/kg) was 0.243 and the AUC(0-t) ([6]; iv, 1 mg/kg) was 6.63 ± 0.9 ng·h/mL. The Cmax ([6]; iv, 1 mg/kg) was 5.2 ± 0.9 ng/mL, the Tmax ([6]; iv, 1 mg/kg) was 0.5 h and the half-life ([6]; iv, 1 mg/kg) was 66 min. It also gave an AUC(0-t) ([6]; po, 10 mg/kg) of 22.2 ± 8.78 ng·h/mL, a Cmax ([6]; po, 10 mg/kg) of 10.2 ± 4.84 ng/mL and a Tmax ([6]; po, 10 mg/kg) of 4.67 h. For the same molecule, the half-life ([6]; po, 10 mg/kg) was 286 min, the AUC(0-t) ([6]; po, 30 mg/kg) was 31 ± 15.4 ng·h/mL and the Cmax ([6]; po, 30 mg/kg) was 6.81 ± 2.15 ng/mL. For the same molecule, the Tmax ([6]; po, 30 mg/kg) was 1 h, the half-life ([6]; po, 30 mg/kg) was 136 min and the AUC(0-t) ([6]; po, 100 mg/kg) was 171 ± 144 ng·h/mL. For the same molecule, the Cmax ([6]; po, 100 mg/kg) was 129 nM and 23.1 ng/mL, the Tmax ([6]; po, 100 mg/kg) was 10 h and the half-life ([6]; po, 100 mg/kg) was 281 min. It also gave an AUC0-last/dose ([6]; dosed S2227 iv 1.0 mg/kg) of 6.63 ng·h/mL/mg/kg, an AUC0-last/dose ([6]; dosed S2227 oral gavage 10 mg/kg) of 2.22 ng·h/mL/mg/kg and an AUC0-last/dose ([6]; dosed S2227 oral gavage 30 mg/kg) of 1.03 ng·h/mL/mg/kg. For the same molecule, the AUC0-last/dose ([6]; dosed S2227 oral gavage 100 mg/kg) was 1.71 ng·h/mL/mg/kg, the AUC(0-t) ([7]; 20 mg/kg) was 4370 ng·h/mL and the AUC(0-t) ([7]; 30 mg/kg) was 27.6 ng·h/mL. The “Reverse mutation (in vitro)” value [8] was “not mutagenic; also recorded: Negative”, the “Micronucleus formation (in vivo)” value ([9]; males: 125, 250, 500 mg/kg bw, females: 250, 500, 1000 mg/kg bw (oral)) was “did not induce micronuclei; also recorded: Negative” and the “DNA damage (in vivo), liver Comet assay” value (liver cells) was “negative (non-DNA damaging); also recorded: Negative”. The “Chromosome aberration (in vitro)” value ([10]; 280-2160 μg/mL 4 h -S9, 100-1840 μg/mL 4 h +S9, 25-280 μg/mL 20 h -S9) was “Positive (4 h,⿿S9)”, the “induction of structural aberrations” value ([10]; S9-activated test system) was “negative” and the “induction of numerical aberrations” value ([10]; non-activated and S9-activated test systems) was “negative”. The “induction of structural aberrations” value ([10]; non-activated test system) was “positive”.
In the case of CCNC(=O)C1CC(C)CCC1C(C)C (centres unmarked) [FEMA 3455, N-ethyl-p-menthane-3-carboxamide], the “% inhibition of CYP2C19” value (CYP2C19) is given as 74% and the NOEL [11] is given as 8 mg/kg/day.
For CCN(Cc1cccs1)C(=O)COc1ccc(C)cc1 [S5031, 2-(4-methylphenoxy)-N-ethyl-N-(2-thienylmethyl) acetamide], the “AUC0-8h ratio (acid/amine)” value ([12]; jugular vein (JV)) is listed as 23.0, the “AUC0-8h ratio (amide/acid)” value ([12]; jugular vein (JV)) is listed as 0.013 and the “AUC0-8h ratio (acid/amine)” value ([12]; portal vein (PV)) is listed as 13.3. The “AUC0-8h ratio (amide/acid)” value ([12]; portal vein (PV)) was 0.52.
For c1csc(CNc2cc[nH]n2)c1 [M179 hydrochloride salt, N-(2-thienylmethyl)-1H-pyrazol-3-amine], the “fold higher exposure of M179 in plasma than after an equimolar dose of S2227” value ([7]; oral, mice) was 158 fold, the Mortality ([9]; females, 2000 mg/kg) was 3/3 and the Mortality ([9]; males, 1000 mg/kg/day) was 2/3. For the same molecule, the Mortality ([9]; males, 2000 mg/kg) was 3/3.
